Reference: ChEMBL document CHEMBL1155725, “Antimicrobial cuparene-type sesquiterpenes, enokipodins C and D, from a mycelial culture of Flammulina velutipes” (2001)
The source made the active and inactive calls. The calls are words filed in the database; no cut-off is given here.

How the values were obtained:
[1] = test system: Bacillus subtilis; assay: Antimicrobial activity against Bacillus subtilis LMA0011 at 25 ug/8 mm disk after 18 hrs by paper disk method; type: functional
Method in brief: (§1)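 Disk diffusion: 25 or 50 µg sample in acetone (20 µL) on air-dried 8 mm paper disk, placed on agar seeded with organism; plates held overnight at 4 °C for diffusion, then 37 °C for 18 h. Read-out: diameter of clear inhibition zone; triplicate.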

[2] = test system: Escherichia coli; assay: Antimicrobial activity against Escherichia coli AHU1714 at 25 ug/8 mm disk after 18 hrs by paper disk method; type: functional; method in brief: as §1
[3] = test system: Pseudomonas fluorescens; assay: Antimicrobial activity against Pseudomonas fluorescens AHU1719 at 25 ug/8 mm disk after 18 hrs by paper disk method; type: functional; method in brief: as §1
[4] = test system: Bacillus subtilis; assay: Antimicrobial activity against Bacillus subtilis LMA0011 at 50 ug/8 mm disk after 18 hrs by paper disk method; type: functional; method in brief: as §1
[5] = test system: Escherichia coli; assay: Antimicrobial activity against Escherichia coli AHU1714 at 50 ug/8 mm disk after 18 hrs by paper disk method; type: functional; method in brief: as §1
[6] = test system: Cladosporium herbarum; assay: Antifungal activity against Cladosporium herbarum AHU9262 after 3 days by TLC plate assay; type: functional, organism-based
Method in brief: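 TLC bioautography: EtOAc extract of culture filtrate (equivalent to 0.25 mL medium) developed in CHCl3–MeOH 25:1, sprayed with C. herbarum spore suspension, incubated 25 °C under humid conditions for 3 days; inhibitory zones matched to UV 254 nm spots.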

[7] = test system: Staphylococcus aureus; assay: Antimicrobial activity against Staphylococcus aureus AHU1142 at 25 ug/8 mm disk after 18 hrs by paper disk method; type: functional; method in brief: as §1
[8] = test system: Pseudomonas fluorescens; assay: Antimicrobial activity against Pseudomonas fluorescens AHU1719 at 50 ug/8 mm disk after 18 hrs by paper disk method; type: functional; method in brief: as §1
[9] = test system: Staphylococcus aureus; assay: Antimicrobial activity against Staphylococcus aureus AHU1142 at 50 ug/8 mm disk after 18 hrs by paper disk method; type: functional; method in brief: as §1
[10] = test system: Bacillus subtilis; assay: Antimicrobial activity against Bacillus subtilis LMA0011 at 12.5 ug/8 mm disk after 18 hrs by paper disk method; type: functional
Method in brief: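 Positive-control disk diffusion: pentachlorophenol 12.5 µg on 8 mm paper disk on seeded agar; overnight at 4 °C, then 37 °C for 18 h; clear inhibition-zone diameter measured; triplicate.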

| Structure (SMILES) | inhibition zone (IZ) [1] [mm] | inhibition zone (IZ) [2] [mm] | inhibition zone (IZ) [3] [mm] | inhibition zone (IZ) [4] [mm] | inhibition zone (IZ) [5] [mm] | Activity [6] | inhibition zone (IZ) [7] [mm] | inhibition zone (IZ) [8] [mm] | inhibition zone (IZ) [9] [mm] | inhibition zone (IZ) [10] [mm] |
| --- | --- | --- | --- | --- | --- | --- | --- | --- | --- | --- |
| Cc1cc2c(cc1O)[C@@]1(C)CC[C@@](O)(O2)C1(C)C [ENOKIPODIN A] | 28 | 0 | 0 | 32.6 | 0 | Active | 19.2 | 0 | 25.2 | – |
| CC1=CC(=O)C([C@@]2(C)CCC(=O)C2(C)C)=CC1=O [ENOKIPODIN B] | 17 | 0 | – | 21 | 0 | Active | 0 | – | 14 | – |
| Cc1cc2c(cc1O)[C@@]1(C)[C@H](O)C[C@@](O)(O2)C1(C)C [ENOKIPODIN C] | 20 | 0 | 0 | 26 | 0 | Active | 18 | 0 | 21.2 | – |
| CC1=CC(=O)C([C@@]2(C)[C@H](O)CC(=O)C2(C)C)=CC1=O [ENOKIPODIN D] | 11 | 0 | – | 16 | 0 | Active | 0 | – | 11.6 | – |
| Oc1c(Cl)c(Cl)c(Cl)c(Cl)c1Cl [PENTACHLOROPHENOL] | 31 | – | – | – | – | – | – | – | – | 26.6 |
